Reference: ChEMBL document CHEMBL1932943, “Montmorillonite K-10 mediated green synthesis of cyano pyridines: Their evaluation as potential inhibitors of PDE4” (Eur J Med Chem, 2012)

Each molecule was assayed against 3',5'-cyclic-AMP phosphodiesterase 4B (Homo sapiens) (UniProt Q07343) (assay: Inhibition of recombinant His-tagged PDE4B using cAMP as substrate at 30 uM preincubated for 15 mins before substrate addition measured after 1 hr by luminescence assay).
Summary of the method: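 PDE4B cDNA expressed as His-tagged protein in baculovirus-infected Sf9 cells, Ni-NTA purified. 10 ng enzyme preincubated 15 min with compound or DMSO vehicle, then 1 h with 5 µM cAMP, using a PDElight HTS cAMP phosphodiesterase kit. Reaction stopped, detection reagent added for 10 min in the dark, luminescence read. % inhibition = (RLU vehicle − RLU inhibitor)/RLU vehicle × 100.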

Chain of 3',5'-cyclic-AMP phosphodiesterase 4B (Homo sapiens) (Q07343 whole entry): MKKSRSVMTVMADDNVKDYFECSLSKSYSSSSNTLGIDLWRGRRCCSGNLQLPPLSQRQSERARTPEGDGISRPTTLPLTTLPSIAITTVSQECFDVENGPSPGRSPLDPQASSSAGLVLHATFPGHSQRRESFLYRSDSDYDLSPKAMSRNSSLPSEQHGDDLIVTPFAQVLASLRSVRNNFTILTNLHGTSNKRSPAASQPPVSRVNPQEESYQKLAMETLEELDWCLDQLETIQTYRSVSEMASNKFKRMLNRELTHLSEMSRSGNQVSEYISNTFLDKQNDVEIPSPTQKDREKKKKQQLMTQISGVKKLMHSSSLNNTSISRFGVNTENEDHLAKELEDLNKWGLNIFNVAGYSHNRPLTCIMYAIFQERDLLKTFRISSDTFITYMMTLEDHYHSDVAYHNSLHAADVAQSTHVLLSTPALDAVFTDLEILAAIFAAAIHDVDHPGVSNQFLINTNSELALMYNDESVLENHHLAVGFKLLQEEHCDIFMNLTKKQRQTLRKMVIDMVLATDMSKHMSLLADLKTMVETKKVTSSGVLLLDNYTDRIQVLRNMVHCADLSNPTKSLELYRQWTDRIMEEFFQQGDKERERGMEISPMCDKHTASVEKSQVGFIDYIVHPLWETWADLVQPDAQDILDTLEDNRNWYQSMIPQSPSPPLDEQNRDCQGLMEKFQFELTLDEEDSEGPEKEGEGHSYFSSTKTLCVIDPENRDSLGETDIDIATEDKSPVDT

Row | Compound | inhibition [%]
1 | CCOC(=O)c1c(C)nc(OCC)c(C#N)c1-c1ccc(F)cc1 | 42.3
2 | CCOC(=O)c1c(C)nc(OCC)c(C#N)c1-c1ccc(OC)cc1 | 65.9
3 | COC(=O)c1c(C)nc(OC)c(C#N)c1-c1ccc(OC)cc1 | 64.1
4 | COC(=O)c1c(C)nc(OC)c(C#N)c1-c1ccc(C(F)(F)F)cc1 | 23.5
5 | CCOC(=O)c1c(C)nc(OCC)c(C#N)c1-c1ccc(Br)cc1 | 43.7

Further lines, results first:

Row | inhibition [%] | Compound
6 | 44.8 | COC(=O)c1c(C)nc(OC)c(C#N)c1-c1ccc(Br)cc1
7 | 38.4 | COC(=O)c1c(C)nc(OC)c(C#N)c1-c1ccccc1
8 | 43.2 | COC(=O)c1c(C)nc(OC)c(C#N)c1-c1ccc(F)cc1
9 | 21.5 | COC(=O)c1c(C)nc(OC)c(C#N)c1-c1ccc(F)cc1F
10 | 20.4 | CCOC(=O)c1c(C)nc(OCC)c(C#N)c1-c1ccc(F)cc1F
11 | 22.4 | COC(=O)c1c(C)nc(OC)c(C#N)c1-c1c(F)cc(Br)cc1F
